According to ChEMBL document CHEMBL4308915, “Synthesis of novel pyrazoline derivatives and the evaluation of death mechanisms involved in their antileukemic activity” (Bioorg Med Chem, 2019):
The source made the active and inactive calls. The rule behind the calls is not given here.

Legend:
K562 [1] = test: Cytotoxicity against human K562 cells assessed as reduction in cell viability after 24 hrs by MTT assay; format: functional, cell-based; settings: K562, 24 h
Method in brief: (§1)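 MTT viability after 24 h exposure. Cells seeded at 5x10^4 per well and tested at 1-100 µM. Optical density of untreated cells set as 100% viable. IC50 derived by curve fitting. PBMC from healthy non-smoking volunteers, isolated by Ficoll-Hypaque.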

Daudi [2] = test: Cytotoxicity against human Daudi cells assessed as reduction in cell viability after 24 hrs by MTT assay; format: functional, cell-based; method in brief: as §1
B16-F10 = test: Cytotoxicity against mouse B16F10 cells assessed as reduction in cell viability after 24 hrs by MTT assay; format: functional, cell-based; settings: B16-F10, 24 h; method in brief: as §1
PBMC = test: Cytotoxicity against human PBMC assessed as reduction in cell viability after 24 hrs by MTT assay; format: cell-based
Daudi [3] = test: Cytotoxicity against human Daudi cells assessed as reduction in cell viability after 48 hrs by MTT assay; format: functional, cell-based
K562 [4] = test: Cytotoxicity against human K562 cells assessed as reduction in cell viability after 72 hrs by MTT assay; format: functional, cell-based; settings: K562, 72 h
[5] = Selectivity index, ratio of IC50 for human PBMC to IC50 for human Daudi cells after 24 hrs
Method in brief: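 MTT viability after 24 h exposure to 1-100µM; untreated control OD taken as 100%. IC50 by curve fitting in each line and in PBMC from six healthy donors (Ficoll-Hypaque). SI = IC50 PBMC / IC50 tumor line; SI ≥5 high, 2–5 moderate, <2 low.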

[6] = Hemolytic activity in human RBC at 3 times IC50 relative to control; format: ADME, cell-based, Erythrocyte; settings: red blood cells (erythrocytes), read-out: Activity
Method in brief: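 RBC from healthy non-smoking volunteers incubated with increasing concentrations of the selected pyrazolines. Saline served as the 0% lysis control and distilled water as the 100% lysis control. Percent hemolysis calculated relative to these controls.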

K562 [7] = test: Cell cycle arrest in human K562 cells assessed as increase in accumulation at G0/G1 phase at 32 uM after 12 hrs by propidium iodide/RNAse staining based flow cytometric analysis relative to control; format: functional
Jurkat [8] = test: Induction of DNA fragmentation in human Jurkat cells assessed as increase in ladder formation at 30.08 uM after 12 hrs by ethidium bromide staining based agarose gel electrophoresis method; format: functional, cell-based
K562 [9] = test: Induction of apoptosis in human K562 cells assessed as increase in Bax expression at 32 uM after 12 hrs by flow cytometric analysis relative to control; format: functional
K562 [10] = test: Induction of apoptosis in human K562 cells assessed as decrease in survivin level at 32 uM after 12 hrs by flow cytometric analysis relative to control; format: functional
K562 [11] = test: Induction of apoptosis in human K562 cells assessed as increase in caspase-3 expression at 32 uM after 12 hrs by flow cytometric analysis relative to control; format: functional
Jurkat [12] = test: Induction of apoptosis in human Jurkat cells assessed as decrease in Bcl2 expression at 30.08 uM after 12 hrs by flow cytometric analysis relative to control; design: scale not given: the % may be the effect or the level left

COc1cc(C2=NN(C(C)=O)C(c3ccc(Br)cc3)C2)cc(OC)c1OC (centres undefined)
IC50 (K562 [1]): 32 µM
IC50 (Daudi [2]): 49.8 µM
IC50 (B16-F10): 98.7 µM
IC50 (PBMC): 340 µM
IC50 (Daudi [3]): 34.8 µM
IC50 (K562 [4]): 15.1 µM
Ratio IC50 [5]: 6.8
hemolysis at 3 times IC50 [6]: 1.6%
Activity (K562 [7]): 8%
Activity (Jurkat [8]): Active
Activity (K562 [9]): 15.8%
Activity (K562 [10]): 21.2%
Activity (K562 [11]): 20%
Activity (Jurkat [12]): 12.9%
